Measurements collected from several papers.
Target: Mitogen-activated protein kinase kinase kinase 3 (MAP3K3, Homo sapiens, UniProt Q99759)
One construct used (Q99759 1-626): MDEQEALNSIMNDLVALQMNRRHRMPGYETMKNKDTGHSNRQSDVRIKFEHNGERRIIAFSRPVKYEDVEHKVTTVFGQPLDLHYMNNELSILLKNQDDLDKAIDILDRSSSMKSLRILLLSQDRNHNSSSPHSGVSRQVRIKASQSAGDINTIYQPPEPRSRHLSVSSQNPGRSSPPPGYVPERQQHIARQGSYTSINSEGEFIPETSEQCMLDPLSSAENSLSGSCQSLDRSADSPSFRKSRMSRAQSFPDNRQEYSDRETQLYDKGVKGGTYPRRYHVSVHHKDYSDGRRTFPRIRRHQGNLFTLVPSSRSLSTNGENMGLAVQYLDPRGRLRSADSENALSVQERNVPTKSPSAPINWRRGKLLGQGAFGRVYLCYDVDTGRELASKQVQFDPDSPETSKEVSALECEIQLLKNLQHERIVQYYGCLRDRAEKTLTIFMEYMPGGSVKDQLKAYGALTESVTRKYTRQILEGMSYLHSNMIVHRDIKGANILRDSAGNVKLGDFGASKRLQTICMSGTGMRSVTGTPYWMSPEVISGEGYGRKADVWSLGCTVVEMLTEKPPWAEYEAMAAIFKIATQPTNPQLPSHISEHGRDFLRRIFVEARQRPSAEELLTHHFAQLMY

Structure (SMILES)	observed	action	method	tested at	quantity	result
O=C(Nc1cnn(-c2csc(C(=O)NC3COC3)c2)c1)Nc1ccccc1Cl	enzyme activity	inhibitor		5 µM	remaining activity	113%
c1cnn2ncc(-c3ccnc(N4CCC45COC5)n3)c2c1	binding			1 µM	remaining binding	40%
Nc1ncnc2occ(-c3ccc(NC(=O)Nc4cc(C(F)(F)F)ccc4F)cc3)c12	cell-free assay	inhibitor		20 µM	remaining signal	4.3%
CCOc1cc(-c2nncn2C)ccc1Nc1ncc2cc(C)nc(NCC(C)(C)C)c2n1	cell-free assay		TR-FRET	1 µM	inhibition	≤ 15%
CCS(=O)(=O)c1cc2cc(C[C@@](O)(CC(C)(C)c3ccc(F)cc3C(N)=O)C(F)(F)F)[nH]c2cn1	cell-free assay		competition with immobilised ligand	1 µM	remaining binding	90%
CS(=O)(=O)CCNCc1ccc(-c2ccc3ncnc(Nc4ccc(OCc5cccc(F)c5)c(Cl)c4)c3c2)o1	cell-free assay			0.5 µM	remaining signal	110%
C[C@H](c1ccc(F)cc1)N(Cc1cccc(C(=O)O)c1)C(=O)c1cnc2ccccc2c1	cell-free assay		competition with immobilised ligand	1 µM	remaining binding	100%
O=C(Nc1cnn(-c2csc(C(=O)NC3COC3)c2)c1)Nc1c(F)cccc1Cl	enzyme activity	inhibitor		5 µM	remaining activity	81.9%
O=C(NCc1ncc(C(F)(F)F)cc1Cl)c1ccc2c(c1)C1(CCS(=O)(=O)CC1)[C@H](C1CC1)N2S(=O)(=O)c1ccc(F)cc1	cell-free assay		competition with immobilised ligand	1 µM	remaining binding	74%
COc1ccc(F)cc1C(=O)NCc1ccc(-c2nn([C@@H](C)C(F)(F)F)c(N)c2C(N)=O)cc1	target engagement in cells	inhibitor	chemoproteomics	10 µM	inhibition	-38.5%
COc1cc(Nc2c(C#N)cnc3cc(OCCCN4CCN(C)CC4)c(OC)cc23)c(Cl)cc1Cl	cell-free assay			0.5 µM	remaining signal	11.8%
C[C@@H]1CN(c2cc(-c3n[nH]c4ccc(OC5(C)CC5)cc34)ncn2)C[C@H](C)O1	cell-free assay		competition with immobilised ligand	0.1 µM	remaining binding	64%
Cc1ccc(NC(=O)c2ccc(CN3CCN(C)CC3)cc2)cc1Nc1nc(-c2cccnc2)cs1	cell-free assay			0.5 µM	remaining signal	108%
CC(C)(C)c1nc(-c2cccc(NS(=O)(=O)c3c(F)cccc3F)c2F)c(-c2ccnc(N)n2)s1	enzyme activity	inhibitor	radiometric	1 µM	remaining activity	96%
O=C(NS(=O)(=O)c1ccc(NCC2CCOCC2)c([N+](=O)[O-])c1)c1ccc(N2CCN(Cc3ccc(C(F)(F)F)cc3-c3ccc(Cl)cc3)CC2)cc1Oc1cnc2[nH]ccc2c1	cell-free assay		competition with immobilised ligand	1 µM	remaining binding	82%
O=C1NC(=O)c2cc(Nc3ccc(F)cc3)c(Nc3ccc(F)cc3)cc21	cell-free assay			0.5 µM	remaining signal	102%
